Measured values gathered from unrelated publications.
Compare with care: the assays were run in different laboratories.
Target: Voltage-gated inwardly rectifying potassium channel KCNH2 (KCNH2, Homo sapiens, UniProt Q12809)

SMILES | assay | system | setting | quantity | value
NC/C(=C\F)COc1cccc(Cn2c(=S)[nH]c(=O)c3[nH]cnc32)c1 | ion current, inhibitor |  | 10 µM | inhibition | 3.8%
CCCN1CCCC[C@H]1C(=O)Nc1c(C)cccc1C | ion current, inhibitor, patch clamp |  | 100 µM | inhibition | 82.3%
COC1=CC(c2ccc[nH]2)=N/C1=C\c1[nH]c(Cc2ccc(OC(F)(F)F)cc2)cc1Cc1ccc(OC(F)(F)F)cc1 | ion current, inhibitor, patch clamp |  | 50 µM | inhibition | 26.6%
Cn1cc2c(C(=O)O)ccc(NS(=O)(=O)c3ccc(OCC4CCC4)c(Cl)c3)c2n1 | ion current |  |  | IC50 | > 10 µM
CCOC(=O)C1=C(CN2CCC[C@@H]2C(=O)Nc2ccc(B(O)O)cc2)NC(c2nccs2)=N[C@H]1c1ccc(F)cc1Br | ion current, inhibitor, patch clamp | HEK293 | 1 µM, pH 7.4 | inhibition | 14.6%
CC(=O)N1CCC(C(=O)N2CCN3C(=O)c4cc(-c5ccccc5)ccc4NC(=O)C3C2)CC1 (stereo not drawn) | ion current, inhibitor, patch clamp | HEK293 | 10 µM | inhibition | 4%
CN1C[C@H](COc2nccc3c(NCc4ccco4)cc(Cl)nc23)OC1=O | ion current, inhibitor | HEK293 | 30 µM | inhibition | 37.1%
COc1cc(N)c(Cl)cc1C(=O)NC1CCN(CCCOc2ccc(F)cc2)CC1OC (stereo not drawn) | ion current, inhibitor, patch clamp | HEK293 | 100 pM, pH 7.4 | inhibition | 3.11%
CC(C)(C)c1sc2ncnc(Oc3c(F)cccc3OC(F)(F)F)c2c1-c1ccc(Cl)cc1 | ligand displacement, radioligand |  | 10 µM | inhibition | > 50%
